{"source": "ChEMBL document CHEMBL1125428", "about": "“Development of 2,3-dihydro-6-(3-phenoxypropyl)-2-(2-phenylethyl)-5-benzofuranol (L-670,630) as a potent and orally active inhibitor of 5-lipoxygenase” (J Med Chem, 1992)", "key": {"[1]": {"biological_target": "T1, Polyunsaturated fatty acid 5-lipoxygenase (Rattus norvegicus, UniProt P12527)", "T1 sequence (P12527 whole entry)": "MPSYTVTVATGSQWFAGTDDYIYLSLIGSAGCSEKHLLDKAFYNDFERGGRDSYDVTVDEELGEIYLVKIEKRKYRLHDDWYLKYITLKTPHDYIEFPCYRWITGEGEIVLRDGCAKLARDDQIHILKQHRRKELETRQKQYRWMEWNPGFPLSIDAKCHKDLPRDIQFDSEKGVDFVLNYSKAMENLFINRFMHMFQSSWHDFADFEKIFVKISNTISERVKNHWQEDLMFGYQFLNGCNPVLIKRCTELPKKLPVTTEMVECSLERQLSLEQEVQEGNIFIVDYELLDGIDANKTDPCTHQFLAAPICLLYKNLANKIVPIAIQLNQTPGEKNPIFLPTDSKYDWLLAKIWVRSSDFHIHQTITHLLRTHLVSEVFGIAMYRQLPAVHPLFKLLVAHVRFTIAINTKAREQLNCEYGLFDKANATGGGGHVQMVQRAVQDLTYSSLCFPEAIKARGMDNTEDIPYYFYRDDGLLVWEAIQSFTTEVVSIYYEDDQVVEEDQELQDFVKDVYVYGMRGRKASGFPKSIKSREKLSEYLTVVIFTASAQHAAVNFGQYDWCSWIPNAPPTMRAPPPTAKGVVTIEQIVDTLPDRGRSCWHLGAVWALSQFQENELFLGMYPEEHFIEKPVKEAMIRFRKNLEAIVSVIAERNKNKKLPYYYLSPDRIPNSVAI", "experiment": "Tested for its inhibitory activity against arachidonic acid in rat 5-lipoxygenase.", "method_in_brief": "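10000g supernatant from rat PMN leukocytes incubated 10 min with [14C]arachidonic acid. 5-Lipoxygenase activity taken as percentage conversion to 5-HETE plus 5,12-diHETEs.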"}, "Rattus norvegicus [2]": {"organism": "Rattus norvegicus", "experiment": "Effective dose against antigen induced dyspnea in hyperactive inbred rat at a dose of […]", "assay_type": "functional"}, "Rattus norvegicus [3]": {"test_system": "Rattus norvegicus", "experiment": "Total radioactivity in tissues of male sd rats dosed orally with H-labeled compound at 21 mg/kg after 30 min in lung", "assay_type": "functional", "conditions": "route oral", "method_in_brief": "(§1)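 Male Sprague-Dawley rats received ³H-labelled drug (phenoxy ring, 3.96 μCi/mg) in PEG-400 by gavage at 21 mg/kg. Animals were killed at 5, 15, 30 min and at 1, 2, 4, 24 and 48 h. Homogenates were pooled per group, and total radioactivity was measured as the mean of duplicate combustions, in μg equiv/g. Two or three rats were used per point, except one rat at 24 and 48 h.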"}, "Rattus norvegicus [4]": {"test_system": "Rattus norvegicus", "experiment": "Total radioactivity in tissues of male sd rats dosed orally with H-labeled compound at 21 mg/kg after 30 min in plasma", "assay_type": "functional", "conditions": "route oral", "method_in_brief": "as §1"}, "Rattus norvegicus [5]": {"test_system": "Rattus norvegicus", "experiment": "% compound was determined by the amount of radioactivity elute with H-labeled at 21 mg/kg after 5 min using RP-HPLC. at a dose of 380 ug/g in lung of male sd rat.", "assay_type": "functional"}, "Rattus norvegicus [6]": {"test_system": "Rattus norvegicus", "experiment": "Total radioactivity in tissues of male sd rats dosed orally with H-labeled compound at 21 mg/kg after 30 min in liver", "assay_type": "functional", "conditions": "route oral", "method_in_brief": "as §1"}, "Rattus norvegicus [7]": {"test_system": "Rattus norvegicus", "experiment": "Total radioactivity in tissues of male sd rats dosed intravenously with H-labeled compound at 21 mg/kg after 10 min in kidney", "assay_type": "functional", "conditions": "route intravenous", "method_in_brief": "(§2)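 Male Sprague-Dawley rats given ³H compound iv via femoral vein in PEG-400, 21 mg/kg, 3.96 μCi/mg. Killed at 2, 10, 30 min, 1, 2 and 4 h. Total radioactivity measured by combustion of composited tissue homogenates, in duplicate. Two or three rats per time point, one at 10 and 30 min.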"}, "Rattus norvegicus [8]": {"test_system": "Rattus norvegicus", "experiment": "Total radioactivity in tissues of male sd rats dosed intravenously with H-labeled compound at 21 mg/kg after 10 min in liver", "assay_type": "functional", "conditions": "route intravenous", "method_in_brief": "as §2"}, "Rattus norvegicus [9]": {"test_system": "Rattus norvegicus", "experiment": "Total radioactivity in tissues of male sd rats dosed intravenously with H-labeled compound at 21 mg/kg after 10 min in plasma", "assay_type": "functional", "conditions": "route intravenous"}, "Rattus norvegicus [10]": {"test_system": "Rattus norvegicus", "experiment": "Total radioactivity in tissues of male sd rats dosed intravenously with H-labeled compound at 21 mg/kg after 1 hr in kidney", "assay_type": "functional", "conditions": "route intravenous", "method_in_brief": "as §2"}, "Rattus norvegicus [11]": {"test_system": "Rattus norvegicus", "experiment": "Total radioactivity in tissues of male sd rats dosed intravenously with H-labeled compound at 21 mg/kg after 1 hr in plasma", "assay_type": "functional", "conditions": "route intravenous"}, "Rattus norvegicus [12]": {"test_system": "Rattus norvegicus", "experiment": "Total radioactivity in tissues of male sd rats dosed intravenously with H-labeled compound at 21 mg/kg after 2 hr in lung", "assay_type": "functional", "conditions": "route intravenous", "method_in_brief": "as §2"}, "Rattus norvegicus [13]": {"test_system": "Rattus norvegicus", "experiment": "Total radioactivity in tissues of male sd rats dosed intravenously with H-labeled compound at 21 mg/kg after 2 hr in plasma", "assay_type": "functional", "conditions": "route intravenous"}, "Rattus norvegicus [14]": {"test_system": "Rattus norvegicus", "experiment": "Total radioactivity in tissues of male sd rats dosed intravenously with H-labeled compound at 21 mg/kg after 2 min in kidney", "assay_type": "functional", "conditions": "route intravenous", "method_in_brief": "as §2"}, "Rattus norvegicus [15]": {"test_system": "Rattus norvegicus", "experiment": "Total radioactivity in tissues of male sd rats dosed orally with H-labeled compound at 21 mg/kg after 5 min in plasma", "assay_type": "functional", "conditions": "route oral", "method_in_brief": "as §1"}, "Rattus norvegicus [16]": {"test_system": "Rattus norvegicus", "experiment": "Total radioactivity in tissues of male sd rats dosed orally with H-labeled compound at 21 mg/kg after 48 hr in liver", "assay_type": "functional", "conditions": "route oral", "method_in_brief": "as §1"}, "Rattus norvegicus [17]": {"test_system": "Rattus norvegicus", "experiment": "Total radioactivity in tissues of male sd rats dosed orally with H-labeled compound at 21 mg/kg after 48 hr in plasma", "assay_type": "functional", "conditions": "route oral", "method_in_brief": "as §1"}, "Rattus norvegicus [18]": {"test_system": "Rattus norvegicus", "experiment": "Total radioactivity in tissues of male sd rats dosed intravenously with H-labeled compound at 21 mg/kg after 4 hr in lung", "assay_type": "functional", "conditions": "route intravenous", "method_in_brief": "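³H label in the phenoxy ring, dissolved in PEG-400, specific activity 3.96 μCi/mg, given iv via femoral vein at 21 mg/kg to male Sprague-Dawley rats. Animals were killed at 2, 10, 30 min, 1, 2 and 4 h. Tissues from each group were pooled and homogenized, and total radioactivity was measured by combustion, averaged over duplicate combustions. Results are expressed as μg equiv/g. Two or three rats were used per time point.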"}, "Rattus norvegicus [19]": {"test_system": "Rattus norvegicus", "experiment": "Total radioactivity in tissues of male sd rats dosed orally with H-labeled compound at 21 mg/kg after 15 min in kidney", "assay_type": "functional", "conditions": "route oral", "method_in_brief": "as §1"}, "Rattus norvegicus [20]": {"test_system": "Rattus norvegicus", "experiment": "Total radioactivity in tissues of male sd rats dosed orally with H-labeled compound at 21 mg/kg after 15 min in liver", "assay_type": "functional", "conditions": "route oral", "method_in_brief": "as §1"}, "Rattus norvegicus [21]": {"test_system": "Rattus norvegicus", "experiment": "Total radioactivity in tissues of male sd rats dosed orally with H-labeled compound at 21 mg/kg after 1 hr in lung", "assay_type": "functional", "conditions": "route oral", "method_in_brief": "as §1"}, "Rattus norvegicus [22]": {"test_system": "Rattus norvegicus", "experiment": "Total radioactivity in tissues of male sd rats dosed orally with H-labeled compound at 21 mg/kg after 1 hr in plasma", "assay_type": "functional", "conditions": "route oral", "method_in_brief": "as §1"}, "Rattus norvegicus [23]": {"test_system": "Rattus norvegicus", "experiment": "Total radioactivity in tissues of male sd rats dosed orally with H-labeled compound at 21 mg/kg after 24 hr r in kidney", "assay_type": "functional", "conditions": "route oral", "method_in_brief": "as §1"}, "Rattus norvegicus [24]": {"test_system": "Rattus norvegicus", "experiment": "Total radioactivity in tissues of male sd rats dosed orally with H-labeled compound at 21 mg/kg after 24 hr r in liver", "assay_type": "functional", "conditions": "route oral", "method_in_brief": "as §1"}, "Rattus norvegicus [25]": {"test_system": "Rattus norvegicus", "experiment": "Total radioactivity in tissues of male sd rats dosed orally with H-labeled compound at 21 mg/kg after 30 min in kidney", "assay_type": "functional", "conditions": "route oral", "method_in_brief": "as §1"}, "Rattus norvegicus [26]": {"organism": "Rattus norvegicus", "experiment": "Percentage inhibition against antigen induced dyspnea in hyperactive inbred rat at a dose of […]", "assay_type": "functional", "conditions": "dose 0.15 mg/kg"}, "Rattus norvegicus [27]": {"test_system": "Rattus norvegicus", "experiment": "Total radioactivity in tissues of male sd rats dosed orally with H-labeled compound at 21 mg/kg after 48 hr in lung", "assay_type": "functional", "conditions": "route oral", "method_in_brief": "as §1"}, "Rattus norvegicus [28]": {"test_system": "Rattus norvegicus", "experiment": "Amount of radioactivity elute with H-labeled at 21 mg/kg after 4 hr using RP-HPLC. at a dose of […] in lung of male sd rat."}}, "note": "pIC50: −log10 of the molar value.", "data": [{"smiles": "Oc1cc2c(cc1CCCOc1ccccc1)OC(CCc1ccccc1)C2", "note": "(stereo not drawn)", "values": [{"measurement": "pIC50", "setting": "[1]", "value": 7.64}, {"measurement": "ED50 at […]", "setting": "Rattus norvegicus [2]", "value": 0.06, "unit": "mg/kg"}, {"measurement": "Total radioactivity", "setting": "Rattus norvegicus [3]", "value": 4.11, "unit": "ug equiv g-1"}, {"measurement": "Total radioactivity", "setting": "Rattus norvegicus [4]", "value": 1.09, "unit": "ug equiv g-1"}, {"measurement": "Activity", "setting": "Rattus norvegicus [5]", "value": 80.4, "unit": "%"}, {"measurement": "Total radioactivity", "setting": "Rattus norvegicus [6]", "value": 3.92, "unit": "ug equiv g-1"}, {"measurement": "Total radioactivity", "setting": "Rattus norvegicus [7]", "value": 54.13, "unit": "ug equiv g-1"}, {"measurement": "Total radioactivity", "setting": "Rattus norvegicus [8]", "value": 143.94, "unit": "ug equiv g-1"}, {"measurement": "Total radioactivity", "setting": "Rattus norvegicus [9]", "value": 9.65, "unit": "ug equiv g-1"}, {"measurement": "Total radioactivity", "setting": "Rattus norvegicus [10]", "value": 11.78, "unit": "ug equiv g-1"}, {"measurement": "Total radioactivity", "setting": "Rattus norvegicus [11]", "value": 3.34, "unit": "ug equiv g-1"}, {"measurement": "Total radioactivity", "setting": "Rattus norvegicus [12]", "value": 1.6, "unit": "ug equiv g-1"}, {"measurement": "Total radioactivity", "setting": "Rattus norvegicus [13]", "value": 0.88, "unit": "ug equiv g-1"}, {"measurement": "Total radioactivity", "setting": "Rattus norvegicus [14]", "value": 51.19, "unit": "ug equiv g-1"}, {"measurement": "Total radioactivity", "setting": "Rattus norvegicus [15]", "value": 7.74, "unit": "ug equiv g-1"}, {"measurement": "Total radioactivity", "setting": "Rattus norvegicus [16]", "value": 0.11, "unit": "ug equiv g-1"}, {"measurement": "Total radioactivity", "setting": "Rattus norvegicus [17]", "value": 0.82, "unit": "ug equiv g-1"}, {"measurement": "Total radioactivity", "setting": "Rattus norvegicus [18]", "value": 5, "unit": "ug equiv g-1"}, {"measurement": "Total radioactivity", "setting": "Rattus norvegicus [19]", "value": 5.5, "unit": "ug equiv g-1"}, {"measurement": "Total radioactivity", "setting": "Rattus norvegicus [20]", "value": 7.82, "unit": "ug equiv g-1"}, {"measurement": "Total radioactivity", "setting": "Rattus norvegicus [21]", "value": 3.58, "unit": "ug equiv g-1"}, {"measurement": "Total radioactivity", "setting": "Rattus norvegicus [22]", "value": 1.41, "unit": "ug equiv g-1"}, {"measurement": "Total radioactivity", "setting": "Rattus norvegicus [23]", "value": 0.15, "unit": "ug equiv g-1"}, {"measurement": "Total radioactivity", "setting": "Rattus norvegicus [24]", "value": 0.68, "unit": "ug equiv g-1"}, {"measurement": "Total radioactivity", "setting": "Rattus norvegicus [25]", "value": 0.85, "unit": "ug equiv g-1"}, {"measurement": "inhibition in vivo at […]", "setting": "Rattus norvegicus [26]", "value": 55, "unit": "%"}, {"measurement": "Total radioactivity", "setting": "Rattus norvegicus [27]", "value": 0.09, "unit": "ug equiv g-1"}, {"measurement": "Activity", "setting": "Rattus norvegicus [28]", "value": 8.9, "unit": "%"}]}]}
